As a reminder, the Cmax is the maximum level reached in the sampled fluid or tissue. As a reminder, the clearance is the rate of elimination divided by the concentration. By half-life is commonly meant the time needed for the level to fall by half in the phase considered. Low readings indicate fast loss, high ones slow loss. In general, AUC(0-t) refers to exposure summed from dosing to a finite time, without extrapolation to infinity. As usually defined, the AUC is concentration integrated over time. Low values mean low exposure, high ones high exposure.

This is an account of results in ChEMBL document CHEMBL1155155, “Single-dose pharmacokinetics of intravenous itraconazole and hydroxypropyl-beta-cyclodextrin in infants, children, and adolescents” (Antimicrob Agents Chemother, 2007).

Data set [1] is described as follows: Cmax in infants of 0.6-2 yrs age at risk for fungal infection at 2.5 mg/kg, iv in 0.1 g/kg hydroxypropyl-beta-cyclodextrin administered as single dose. Also noted: dose 2.5 mg/kg, route intravenous. Type of data set: ADME, organism-based. The conditions noted are these: human, in vivo. The method in brief: (§1)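 Single 1-h IV infusion. Plasma sampled from the contralateral limb predose and at 1–120 h (>2 y) or 1–96 h (<2 y). Itraconazole was extracted with internal standard and quantified by C18 HPLC with UV 263 nm detection, linear range 2–2,000 ng/ml. Noncompartmental analysis: Cmax by inspection, AUC0-24 by trapezoidal rule, AUC extrapolated via λz, CL and Vz from AUC0-∞.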

Data set [2] can be described thus: Clearance in infants of 0.6-2 yrs age at risk for fungal infection at 2.5 mg/kg, iv in 0.1 g/kg hydroxypropyl-beta-cyclodextrin administered as single dose. It counts as ADME, organism-based. On the set-up: dose 2.5 mg/kg, route intravenous. The conditions noted are these: human, in vivo. The method, boiled down: as §1
Data set [3] relates to Homo sapiens. Nature of the data set: Toxicity in human at risk for fungal infection assessed as occurrence of adverse events at 2.5 mg/kg, iv in 0.1 g/kg hydroxypropyl-beta-cyclodextrin administered as single dose. The conditions noted are these: in vivo. Also noted: dose 2.5 mg/kg, route intravenous. It counts as organism-based. The method, boiled down: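 Safety was assessed by medical history, physical examination, complete blood count, serum chemistry, liver function tests and urinalysis. These were done before the single 1-h IV infusion and again at study completion. Subjects stayed at the study facility through 24 h postdose.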

Data set [4] in a line: Apparent volume of distribution in infants of 0.6-2 yrs age at risk for fungal infection at 2.5 mg/kg, iv in 0.1 g/kg hydroxypropyl-beta-cyclodextrin administered as single dose. Type of data set: ADME, organism-based. The conditions noted are these: human, in vivo. Also noted: dose 2.5 mg/kg, route intravenous. The method, boiled down: as §1
A short description of data set [5]: Half life in infants of 0.6-2 yrs age at risk for fungal infection at 2.5 mg/kg, iv in 0.1 g/kg hydroxypropyl-beta-cyclodextrin administered as single dose. Type of data set: ADME, organism-based. Also noted: dose 2.5 mg/kg, route intravenous. The following applies: human, in vivo. The method in brief:
as §1

Data set [6] in a line: Cmax in children of >2-6 yrs age at risk for fungal infection at 2.5 mg/kg, iv in 0.1 g/kg hydroxypropyl-beta-cyclodextrin administered as single dose. The following applies: human, in vivo. On the set-up: dose 2.5 mg/kg, route intravenous. Type of data set: ADME, organism-based. The method in brief:
as §1

Data set [7] can be described thus: Apparent volume of distribution in children of >2-6 yrs age at risk for fungal infection at 2.5 mg/kg, iv in 0.1 g/kg hydroxypropyl-beta-cyclodextrin administered as single dose. Type of data set: ADME, organism-based. Also noted: dose 2.5 mg/kg, route intravenous. The conditions noted are these: human, in vivo. The method, boiled down: as §1
Data set [8] can be described thus: Half life in children of >2-6 yrs age at risk for fungal infection at 2.5 mg/kg, iv in 0.1 g/kg hydroxypropyl-beta-cyclodextrin administered as single dose. Type of data set: ADME, organism-based. On the set-up: dose 2.5 mg/kg, route intravenous. The following applies: human, in vivo. The method, boiled down:
as §1

Data set [9] can be described thus: Cmax in children of >6-12 yrs age at risk for fungal infection at 2.5 mg/kg, iv in 0.1 g/kg hydroxypropyl-beta-cyclodextrin administered as single dose. Also noted: dose 2.5 mg/kg, route intravenous. It counts as ADME, organism-based. The following applies: human, in vivo. The method in brief: as §1
The nature of data set [10]: Clearance in children of >6-12 yrs age at risk for fungal infection at 2.5 mg/kg, iv in 0.1 g/kg hydroxypropyl-beta-cyclodextrin administered as single dose. On the set-up: dose 2.5 mg/kg, route intravenous. It counts as ADME, organism-based. The following applies: human, in vivo. The method in brief:
as §1

Data set [11] can be described thus: Apparent volume of distribution in children of >6-12 yrs age at risk for fungal infection at 2.5 mg/kg, iv in 0.1 g/kg hydroxypropyl-beta-cyclodextrin administered as single dose. It counts as ADME, organism-based. On the set-up: dose 2.5 mg/kg, route intravenous. The conditions noted are these: human, in vivo. The method, boiled down: as §1
The nature of data set [12]: Half life in children of >6-12 yrs age at risk for fungal infection at 2.5 mg/kg, iv in 0.1 g/kg hydroxypropyl-beta-cyclodextrin administered as single dose. It counts as ADME, organism-based. Also noted: dose 2.5 mg/kg, route intravenous. The following applies: human, in vivo. The method, boiled down: as §1
Data set [13] in a line: Cmax in adolescents of >12-16 yrs age at risk for fungal infection at 2.5 mg/kg, iv in 0.1 g/kg hydroxypropyl-beta-cyclodextrin administered as single dose. It counts as ADME, organism-based. The following applies: human, in vivo. Also noted: dose 2.5 mg/kg, route intravenous. The method in brief:
as §1

Data set [14] is described as follows: Clearance in adolescents of >12-16 yrs age at risk for fungal infection at 2.5 mg/kg, iv in 0.1 g/kg hydroxypropyl-beta-cyclodextrin administered as single dose. It counts as ADME, organism-based. On the set-up: dose 2.5 mg/kg, route intravenous. The conditions noted are these: human, in vivo. The method, boiled down: as §1
Data set [15] can be described thus: Apparent volume of distribution in adolescents of >12-16 yrs age at risk for fungal infection at 2.5 mg/kg, iv in 0.1 g/kg hydroxypropyl-beta-cyclodextrin administered as single dose. Type of data set: ADME, organism-based. On the set-up: dose 2.5 mg/kg, route intravenous. The following applies: human, in vivo. The method, boiled down: as §1
A short description of data set [16]: Half life in adolescents of >12-16 yrs age at risk for fungal infection at 2.5 mg/kg, iv in 0.1 g/kg hydroxypropyl-beta-cyclodextrin administered as single dose. It counts as ADME, organism-based. Also noted: dose 2.5 mg/kg, route intravenous. The following applies: human, in vivo. The method in brief:
as §1

Data set [17] can be described thus: Cmax in human at risk for fungal infection at 2.5 mg/kg, iv in 0.1 g/kg hydroxypropyl-beta-cyclodextrin administered as single dose. Type of data set: ADME, organism-based. Also noted: dose 2.5 mg/kg, route intravenous. The following applies: in vivo. The method in brief:
as §1

Data set [18] can be described thus: Clearance in human at risk for fungal infection at 2.5 mg/kg, iv in 0.1 g/kg hydroxypropyl-beta-cyclodextrin administered as single dose. Type of data set: ADME, organism-based. Also noted: dose 2.5 mg/kg, route intravenous. The following applies: in vivo. The method, boiled down:
as §1

A short description of data set [19]: Apparent volume of distribution in human at risk for fungal infection at 2.5 mg/kg, iv in 0.1 g/kg hydroxypropyl-beta-cyclodextrin administered as single dose. Type of data set: ADME, organism-based. On the set-up: dose 2.5 mg/kg, route intravenous. The conditions noted are these: in vivo. The method, boiled down: as §1
Data set [20] is described as follows: Half life in human at risk for fungal infection at 2.5 mg/kg, iv in 0.1 g/kg hydroxypropyl-beta-cyclodextrin administered as single dose. It counts as ADME, organism-based. Also noted: dose 2.5 mg/kg, route intravenous. The conditions noted are these: in vivo. The method, boiled down:
as §1

The nature of data set [21]: AUC (0 to 24 hrs) in infants of 0.6-2 yrs age at risk for fungal infection at 2.5 mg/kg, iv in 0.1 g/kg hydroxypropyl-beta-cyclodextrin administered as single dose. The following applies: human, plasma. Also noted: time < 24 hr, dose 2.5 mg/kg, route intravenous. It counts as ADME, organism-based. The method, boiled down:
as §1

For data set [22], the system named is Homo sapiens. Nature of the data set: AUC (0 to 24 hrs) in children of >2-6 yrs age at risk for fungal infection at 2.5 mg/kg, iv in 0.1 g/kg hydroxypropyl-beta-cyclodextrin administered as single dose. The following applies: in vivo. Also noted: time < 24 hr, dose 2.5 mg/kg, route intravenous. It counts as ADME, organism-based, Plasma. The method in brief:
as §1

For `CCC(C)n1ncn(-c2ccc(N3CCN(c4ccc(OCC5COC(Cn6cncn6)(c6ccc(Cl)cc6Cl)O5)cc4)CC3)cc2)c1=O` (configuration not stated) [ITRACONAZOLE], the Cmax in data set [1] came out at 827 ng/mL; in data set [6] it was 1550 ng/mL; in data set [9] it was 785 ng/mL; in data set [13], 806 ng/mL; in data set [17] it was 1020 ng/mL. The clearance in data set [2] was 19.1 mL/min/kg; in [10] it was 10.3 mL/min/kg; in data set [14], 12.9 mL/min/kg; in data set [18] it was 11.7 mL/min/kg. In addition, the Activity result in the data set on Homo sapiens [3] is recorded as “Toxic”. For the same molecule, the Vd was 23.6 L/kg in [4]; 8.3 L/kg in [7]; 13.9 L/kg in data set [11]; 28.5 L/kg in data set [15]; 18.5 L/kg in data set [19]. Besides, the half-life in [5] was 13.3 h; in data set [8], 14 h; in data set [12], 17.2 h; in [16], 29 h; in data set [20] it was 20.2 h. In data set [21], this molecule returned an exposure AUC(0-t) at 24 h of 2120 ng·h/mL. In the data set with Homo sapiens [22], this molecule gave an AUC of 9510 ng·h/mL.
